Experiments:
[1] = system: D1 dopamine receptor (Cyprinus carpio); test: Intrinsic activity measured relative to dopamine on D1C(R) receptor
[2] = biological target: T1, D(1A) dopamine receptor (Rattus norvegicus, UniProt P18901); test: Binding affinity using [125 I] SCH 23982 radioligand competitive binding assay on dopamine receptor D1
[3] = biological target: T2, D(2) dopamine receptor (Rattus norvegicus, UniProt P61169); test: Concentration required to inhibit 50% dopamine receptor D2 in a cell free homogenate of intermediate lobe of pituitary gland; type: functional
T2 sequence (P61169 whole entry): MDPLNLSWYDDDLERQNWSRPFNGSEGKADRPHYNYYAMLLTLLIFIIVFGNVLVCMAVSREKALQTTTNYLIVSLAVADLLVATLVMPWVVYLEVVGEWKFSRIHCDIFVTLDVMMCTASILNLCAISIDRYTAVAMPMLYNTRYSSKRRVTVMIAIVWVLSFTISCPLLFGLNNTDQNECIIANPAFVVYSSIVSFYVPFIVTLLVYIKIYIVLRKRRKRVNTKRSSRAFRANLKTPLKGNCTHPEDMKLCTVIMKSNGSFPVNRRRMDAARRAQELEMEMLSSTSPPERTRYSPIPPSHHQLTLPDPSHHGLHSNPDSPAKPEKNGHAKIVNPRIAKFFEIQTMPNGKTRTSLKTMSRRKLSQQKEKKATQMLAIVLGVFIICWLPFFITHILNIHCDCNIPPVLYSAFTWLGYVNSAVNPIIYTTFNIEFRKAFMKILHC

[4] = biological target: T2, D(2) dopamine receptor; test: Binding affinity using [3H]-spiperone radioligand competitive binding assay against dopamine receptor D2
Summary of the method: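 Rat striatal membranes in Tris pH 7.4 buffer with salts and ascorbate. [3H]spiperone at 300 pM final; nonspecific binding with 10 μM YM-09151-2. Incubated 20 min at 37 °C, then filtered. Ki derived from IC50 by Cheng-Prusoff.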

[5] = biological target: T1, D(1A) dopamine receptor; test: Inhibition of Dopamine receptor D1 activity by functional cyclase assay using cell free homogenate of rat striatum; type: tissue-based
Summary of the method: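 Adenylate cyclase stimulation in cell-free homogenate of rat striatum. EC50 is the concentration giving half-maximal stimulation of cAMP production.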

[6] = biological target: D(1A) dopamine receptor (Rattus norvegicus) (UniProt P18901); test: Intrinsic activity was measured in relative to dopamine on D1C(S) receptor
D(1A) dopamine receptor (Rattus norvegicus), sequence (P18901 whole entry, looked up): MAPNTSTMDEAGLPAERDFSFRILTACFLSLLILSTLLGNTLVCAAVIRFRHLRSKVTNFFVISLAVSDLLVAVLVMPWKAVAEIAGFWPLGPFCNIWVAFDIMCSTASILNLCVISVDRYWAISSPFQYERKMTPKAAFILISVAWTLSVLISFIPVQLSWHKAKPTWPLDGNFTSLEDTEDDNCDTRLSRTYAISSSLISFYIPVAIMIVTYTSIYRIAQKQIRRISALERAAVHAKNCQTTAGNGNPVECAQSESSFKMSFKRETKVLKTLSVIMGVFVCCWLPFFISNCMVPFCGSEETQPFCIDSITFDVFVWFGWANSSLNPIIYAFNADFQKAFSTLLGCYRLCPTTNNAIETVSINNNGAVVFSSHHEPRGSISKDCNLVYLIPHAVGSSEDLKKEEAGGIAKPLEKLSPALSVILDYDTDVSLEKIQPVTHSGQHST

[7] = Intrinsic activity relative to dopamine at D-2 receptor.; type: functional
[8] = system: Rattus norvegicus; test: Rat rotation experiments were conducted to evaluate rational behavior of the rats by administering at a dose of 30 umol/kg subcutaneously; type: functional
Summary of the method: (§1)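 Rats with unilateral 6-hydroxydopamine lesions of the nigrostriatal bundle. Compound given subcutaneously or orally at the stated dose. Net contralateral rotations counted over 2 h after dosing and reported as mean ± SEM; negative values indicate ipsilateral turning.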

[9] = system: Rattus norvegicus; test: Rat rotation experiments were conducted to evaluate rational behavior of the rats by administering at a dose of 15 umol/kg subcutaneously; type: functional
Summary of the method: as §1

[10] = system: Rattus norvegicus; test: Rat rotation experiments were conducted to evaluate rational behavior of the rats by administering at a dose of 130 umol/kg subcutaneously; type: functional
Summary of the method: as §1

[11] = system: Rattus norvegicus; test: Rat rotation experiments were conducted to evaluate rational behavior of the rats by administering at a dose of 65 umol/Kg subcutaneously; type: functional
Summary of the method: as §1

[12] = system: Rattus norvegicus; test: Rat rotation experiments were conducted to evaluate rational behavior of the rats by administering at a dose of 260 umol/kg subcutaneously; type: functional
Summary of the method: as §1

T1 sequence (P18901 whole entry): as the sequence (P18901 whole entry, looked up) above

Row | Intrinsic activity [1] [%] | Ki [2] [µM] | EC50 [3] [µM] | Ki [4] [µM] | EC50 [5] [µM] | Intrinsic activity [6] [%] | Intrinsic activity [7] [%] | SMILES | Activity [8] | Activity [9] | Activity [10] | Activity [11] | Activity [12]
1 | 107 | 0.31 | > 10 | 0.764 |  |  |  | COc1cccc(C2Cc3c(ccc(O)c3O)[C@H](CN)O2)c1 (stereo partly drawn) |  |  |  |  | 
2 | 87 | 4.73 | > 10 | 11.5 |  |  |  | C#CCNC[C@@H]1OC(C2CCCCC2)Cc2c1ccc(O)c2O (stereo partly drawn) |  |  |  |  | 
3 | 76 | 0.248 | > 10 | 0.67 | 0.0189 | 78 |  | NC[C@@H]1OC(CCc2ccccc2)Cc2c1ccc(O)c2O (stereo partly drawn) |  |  |  |  | 
4 | 107 | 2.29 | 0.204 | 0.386 |  |  | 78 | NC[C@@H]1OC(COCc2ccccc2)Cc2c1ccc(O)c2O (stereo partly drawn) |  |  |  |  | 
5 | 93 | 0.443 | > 10 | 1.47 |  |  |  | NC[C@@H]1OC(Cc2ccccc2)Cc2c1ccc(O)c2O (stereo partly drawn) |  |  |  |  | 
6 | 65 | 0.479 | 6.68 | 4.68 |  |  | 56 | NC[C@@H]1OC2(CCCCC2)Cc2c1ccc(O)c2O |  |  |  |  | 
7 | 92 | 1.76 | 5.13 | > 10 |  |  | 76 | CC[C@H]1Cc2c(ccc(O)c2O)[C@H](CN)O1 |  |  |  |  | 
8 | 89 | 0.167 | 10.8 | 3.53 |  |  | 81 | CC[C@@H]1Cc2c(ccc(O)c2O)[C@H](CN)O1 |  |  |  |  | 
9 | 51 | 0.374 | > 10 | 1.28 | 0.0398 | 64 |  | NC[C@@H]1OC(COc2ccccc2)Cc2c1ccc(O)c2O (stereo partly drawn) | 514 | 467 |  |  | 
10 |  | 0.0141 | > 10 | 0.724 |  |  |  | CNC[C@@H]1OC(C2CCCCC2)Cc2c1ccc(O)c2O (stereo partly drawn) |  |  |  |  | 
11 |  | 0.53 | > 10 | 2.61 |  |  |  | NC[C@@H]1OC(C(c2ccccc2)c2ccccc2)Cc2c1ccc(O)c2O (stereo partly drawn) |  |  |  |  | 
12 |  | 1.03 | 2.85 | 4.61 |  |  | 96 | NC[C@@H]1OCCc2c1ccc(O)c2O |  |  | 286 | 93 | 584
13 |  | 2.51 | > 10 | > 10 |  |  |  | C#CCN(C)C[C@@H]1OC(C2CCCCC2)Cc2c1ccc(O)c2O (stereo partly drawn) |  |  |  |  | 
14 |  | > 10 | > 10 | 2.45 |  |  |  | Oc1ccc2c(c1O)CC(C1CCCCC1)O[C@H]2CNCc1ccccc1 (stereo partly drawn) |  |  |  |  | 
15 | 58 | 3.14 | > 10 | 12.3 |  |  |  | OCCCNC[C@@H]1OC(C2CCCCC2)Cc2c1ccc(O)c2O (stereo partly drawn) |  |  |  |  | 
16 |  | 3.19 | > 10 | 2.6 |  |  |  | C=CCN(C)C[C@@H]1OC(C2CCCCC2)Cc2c1ccc(O)c2O (stereo partly drawn) |  |  |  |  | 
17 |  | 0.407 | 0.286 | 1.07 |  |  | 100 | C#CCC1Cc2c(ccc(O)c2O)[C@H](CN)O1 (stereo partly drawn) |  |  |  |  | 
18 |  |  | > 10 |  |  |  |  | NC[C@@H]1OC(C23C[C@H]4C[C@@H](C2)C[C@@H](C3)C4)Cc2c1ccc(O)c2O (stereo partly drawn) |  |  |  |  | 
19 | 151 | 0.87 | 0.359 | 0.825 |  |  | 80 | CCCCC1Cc2c(ccc(O)c2O)[C@H](CN)O1 (stereo partly drawn) |  |  |  |  | 
20 | 106 | 0.052 | 0.358 | 2.09 |  |  | 94 | NC[C@@H]1OC(c2ccc(Br)cc2)Cc2c1ccc(O)c2O (stereo partly drawn) |  |  |  |  | 
21 |  | 0.0887 | 0.76 | 0.342 |  |  | 70 | NC[C@@H]1OC(C2CCCCCCC2)Cc2c1ccc(O)c2O (stereo partly drawn) |  |  |  |  | 
22 |  | 2.65 | > 10 | 2.71 |  |  |  | COc1ccc(CC2Cc3c(ccc(O)c3O)[C@H](CN)O2)cc1 (stereo partly drawn) |  |  |  |  | 
23 |  | 0.00049 | 0.192 | 0.59 |  |  | 111 | NC[C@@H]1OC(c2cccc(O)c2)Cc2c1ccc(O)c2O (stereo partly drawn) |  |  |  |  | 
24 | 124 | 0.0304 | 0.427 | 0.776 |  |  | 76 | NC[C@@H]1OC(CC2CCCC2)Cc2c1ccc(O)c2O (stereo partly drawn) |  |  |  |  | 
25 | 161 | 0.0137 | > 10 | 1.05 |  |  |  | NC[C@@H]1OC(c2ccc(I)cc2)Cc2c1ccc(O)c2O (stereo partly drawn) |  |  |  |  | 
26 | 90 | 0.704 | 0.782 | 5.54 | 0.0234 | 84 | 80 | CCCCCCC1Cc2c(ccc(O)c2O)[C@H](CN)O1 (stereo partly drawn) |  |  |  |  | 
27 | 71 | 0.329 | > 10 | 0.636 |  |  |  | Oc1ccc2c(c1O)CC(C1CCCCC1)O[C@H]2CNC1CC1 (stereo partly drawn) |  |  |  |  | 
